Bioassay records deposited in PubChem by several laboratories.
DDE Tn7 FP inh = disrupts Tn7 cyclic peptide binding to fibrin D-Dimer-E complex; P02675; AID 720508; inhibition, % at 8.3 µM; FP displacement of FITC-Tn7 peptide from fibrin DD(E); 0% = median of compound wells per plate; hit rate 0.13% among 370,000;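 active = inhibition above the mean of compounds falling within the control limits plus 3 SD of them, cut at about 14% in these data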;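 also: 0% = plate median of compound wells and 100% = 10 µM Aha-Tn7 peptide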
Target sequence (P02675 whole entry, looked up): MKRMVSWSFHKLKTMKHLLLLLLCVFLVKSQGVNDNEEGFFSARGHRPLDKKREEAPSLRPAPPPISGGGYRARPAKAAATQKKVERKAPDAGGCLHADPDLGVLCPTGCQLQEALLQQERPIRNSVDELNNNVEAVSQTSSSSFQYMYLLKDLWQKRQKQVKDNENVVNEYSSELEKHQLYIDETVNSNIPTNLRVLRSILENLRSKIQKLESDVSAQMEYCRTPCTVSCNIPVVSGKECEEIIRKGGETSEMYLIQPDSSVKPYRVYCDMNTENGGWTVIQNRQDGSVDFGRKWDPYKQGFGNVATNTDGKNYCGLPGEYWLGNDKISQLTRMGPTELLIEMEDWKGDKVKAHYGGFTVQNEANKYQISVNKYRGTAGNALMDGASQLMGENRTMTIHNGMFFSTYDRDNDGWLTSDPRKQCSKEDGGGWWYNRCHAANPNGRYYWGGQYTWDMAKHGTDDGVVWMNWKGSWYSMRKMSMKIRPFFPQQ
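assay system = human clot-derived fibrin DD(E) complex | quantity = Fibrin-DD(E) at 2 µM final | timing = 10 min preincubation, 3 h with tracer, room temperature | signal = fluorescence polarization | measure = percent inhibition | benchmarks = high control wells with 10 µM unlabelled Aha-Tn7 peptide (full inhibition) | replicates = singlicate testing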
CRFR2-BP antag = antagonists of CRF-binding protein/CRF-R2 receptor complex; HEK293 CRF-R2/CRF-BP, CRF-induced calcium fluorescence; inhibition, % at 11.8 µM; hit rate 0.59% among 350,000;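 active = inhibition of the ligand-induced calcium signal above about 50% at the single tested concentration, limit read from the data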
Tn6 DDE FP = disrupts Tn6 cyclic peptide binding to fibrin D-Dimer-E complex; Fibrin DD(E) TRITC-Tn6 fluorescence polarization displacement; inhibition, % at 8.3 µM; hit rate 0.21% among 370,000; AID 720509;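 active = inhibition above a per-campaign cutoff: mean of compounds within control limits plus 3 SD, cut at about 15% in these data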;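 also: 0% = median of all compound wells on the plate and 100% = blocking peptide control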
CRFR2-BP ag = CRF-BP/CRF-R2 complex agonism; HEK293 CRF-R2/CRF-BP, calcium dye fluorescence (FLIPR); percent of saturating CRF peptide response; activation, % at 13.2 µM; hit rate 0.46% among 350,000; AID 588473;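 active = activation of at least 50%, plus an integration ratio under a set limit after plate pattern correction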;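 also: plate controls were neutral control wells without compound for no effect and CRF at EC100 for full effect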
Active calls of the source: *; · = no result given. A selection: hits, their analogues and other compounds. The true share with any hit is near 1.2%.

SMILES	DDE Tn7 FP inh	CRFR2-BP antag	Tn6 DDE FP	CRFR2-BP ag
COc1ccc(CN2CCSCC2)cc1C	-6	21	3	69*
CN(C)c1ccc(/C=C(\C#N)C(=O)c2ccccc2)cc1	-10	-189	0	212*
Cc1ccc(-n2cccc2/C=C2/C(=N)N3C(=NC2=O)SN=C3S(C)(=O)=O)cc1Cl	-8	50*	-20	1
CC(C)C(Sc1nc(-c2ccccc2)cc(-c2ccccc2)c1C#N)C(=O)O (stereo not drawn)	-2	68*	4	0
Cc1cc(NS(=O)(=O)c2c(C(=O)N3CCOCC3)c(C)n(C)c2C)ccc1Br	-4	92*	3	-1
Cc1ccc(S(=O)(=O)N=Nc2c(O)[nH]c3ccccc23)cc1	-3	14	1	-1
CCCCC(CC)CN=C(N)NC(N)=NCCCCCCN=C(N)NC(N)=NCC(CC)CCCC (stereo not drawn)	·	-71	·	112*
Cc1c(N=C2N=C(NC(=O)c3ccc(F)cc3)c3ccccc32)c(=O)n(-c2ccccc2)n1C	1	-54	9	65*
Cc1cccc(C)c1-n1cccc1/C=C1/C(=N)N2C(=NC1=O)SN=C2S(C)(=O)=O	0	59*	-7	-1
COc1ccc(C)c2sc(NC(=O)c3cccc(N4C(=O)CCC4=O)c3)nc12	-9	1	-1	-1
Cc1nn(C)c(Oc2ccc(Cl)cc2)c1C(=O)O	-3	61*	-11	-1
CCOc1ccc(S(=O)(=O)Nc2ccc(C(=O)N3CCCC3)cc2)cc1	3	-2	-1	-1
Cc1ccc(/C(O)=C/c2nc3ccccc3oc2=O)cc1	-5	-60	-8	60*
CN(C)CCNc1ccc(CO)c2sc3ccc(O)cc3c(=O)c12	3	26	5	-5
COC(=O)N1C[C@H](OC)[C@H]2C[C@@H]1c1ccccc1O2	-2	·	-6	·
COc1ccc(NC(=O)CSc2nnc(N)s2)c([N+](=O)[O-])c1	-2	65*	3	0
O=C(NC1CCCC1)C1CCC(CNS(=O)(=O)c2ccccc2)CC1 (stereo not drawn)	0	-15	-3	1
CC(C)Cn1c(N)c(C(=O)COC(=O)C2CC(=O)N(Cc3ccccc3Cl)C2)c(=O)n(C)c1=O (stereo not drawn)	-1	1	0	-1
CCn1c(SCC(=O)Nc2ccc3c(c2)OCCO3)nnc1-c1ccccn1	5	1	-3	0
COC(=O)C1=C(C)N(Cc2ccc(C(F)(F)F)cc2)C(=NCc2ccccc2C(F)(F)F)NC1c1cccc(Cl)c1 (stereo not drawn)	-2	·	-3	·
Cc1cc2cc(CNC(=O)NC3CCCCC3)ccc2n1C	-4	4	-1	0
COc1ccc(CCNC(=O)C(=O)NCC2OCCN2S(=O)(=O)c2ccc(OC)cc2)cc1 (stereo not drawn)	-3	64*	7	-7
C[C@H](CO)N1C[C@H](C)[C@@H](CN(C)S(=O)(=O)c2cccs2)Oc2ccc(NC(=O)Nc3ccccc3)cc2C1=O	0	10	-6	-1
Cc1ccc(Cl)cc1N(CC(=O)N1CCOCC1)S(C)(=O)=O	1	74*	4	1
Cc1ccc(C)c2sc(NC(=O)c3ccc(N4C(=O)CCC4=O)cc3)nc12	-1	-115	4	116*
SMILES	DDE Tn7 FP inh	CRFR2-BP antag	Tn6 DDE FP	CRFR2-BP ag
COc1ccc(Cc2nc(-c3ccc(Br)cc3)no2)cc1	0	5	9	0
CN(/N=C/c1cc([N+](=O)[O-])ccc1O)c1ccccc1	0	20	-4	-2
N#C/C(=C\c1ccc(N2CCCCC2)o1)C(=O)Nc1cccc(Br)c1	-8	-265	0	312*
O=C(COC(=O)C(Cc1ccccc1)NC(=O)c1cccs1)NCc1ccccc1 (stereo not drawn)	2	9	3	-5
CCCCN1CN2Cc3cc(OC)ccc3C2CS1(=O)=O (stereo not drawn)	-3	·	7	·
O=C(CSc1nc2ccccc2c(=O)n1Cc1ccco1)c1ccccc1	-2	-14	1	6
CC[C@H](C(=O)Nc1ccccc1N1CCCC1)c1ccccc1	1	·	-6	·
COc1ccc(C(=O)N2CCOC2CNC(=O)C(=O)NCc2ccc(F)cc2)cc1 (stereo not drawn)	4	3	3	1
CCSc1nc2ccccc2n1CC(=O)N1CCCCC1	8	86*	2	2
COC(=O)c1sc(NC(=S)NC(=O)c2cccc(C)c2)nc1C	-1	17	8	65*
O=C(Nc1scc(-c2ccc(Br)cc2)c1C(=O)O)c1ccccc1F	3	56*	6	0
O=C(Nc1ccccn1)c1ccc2c(c1)S(=O)(=O)c1ccccc1C2=O	3	-2	9	-4
COCCCN1C(=O)[C@H](CC(=O)NCc2cccc3ccccc23)[C@]2(C(=O)OC)CCCCC=C12	2	·	13	·
COc1ccc(C2CC(c3ccc(Br)cc3)=NN2C(=O)CCC(=O)O)cc1OC (stereo not drawn)	-5	56*	-1	0
O=S(=O)(c1cccc2nsnc12)N1CCc2ccccc2C1	-2	52*	-6	-4
COC(=O)CCC(=O)N1C2=NC3=C(C(=O)N(Cc4ccc5c(c4)OCO5)C3=O)C3N(C)c4ccccc4[C@]23C[C@H]1CO (stereo partly drawn)	2	·	6	·
Clc1ccccc1N=Nc1ccccn1	10	-43	14	63*
c1ccc2c(c1)OCCOCCOCCOCCOc1ccccc1OCCOCCOCCO2	2	50*	-5	1
COc1ccc(C(=O)NC(Oc2ccccc2)C(Cl)(Cl)Cl)cc1 (stereo not drawn)	1	113*	-3	12
CCN(CC)c1ccc(/C=C(\C#N)C(N)=S)cc1	-12	-56	-7	72*
Oc1ccc2ccccc2c1CN1CCCC1	-2	-18	1	45
CCCCn1c(N)c(N(CCOC)C(=O)C2CCN(S(=O)(=O)c3ccc(C)cc3)CC2)c(=O)[nH]c1=O	2	8	-2	-1
CSc1ccccc1NC(=O)COC(=O)c1c[nH]c(=O)[nH]c1=O	-12	-60	0	112*
O=C(CSc1nc(-c2cccs2)cc(C(F)(F)F)n1)NCCCN1CCOCC1	2	4	9	-1
CCCCC(CC)CO (stereo not drawn)	-3	14	4	-3
COc1ccc(C(=O)NNC(=S)NC(=O)C(C)(C)C)cc1	-5	43	0	127*
C/C(=N\NC(=S)Nc1cccc(C)c1)c1cccc(N)c1	-3	18	2	-3
